Test results taken from ChEMBL document CHEMBL1133116, “Synthesis and evaluation of 17-aliphatic heterocycle-substituted steroidal inhibitors of 17alpha-hydroxylase/C17-20-lyase (P450 17)” (J Med Chem, 2000).
pIC50, pKi: −log10 of the molar value.

What was measured:
[1] = target: T1, Steroid 17-alpha-hydroxylase/17,20 lyase (Rattus norvegicus, UniProt P11715); assay: Tested for inhibitory activity against Cytochrome P450 17 from rat testicular microsomes
T1 sequence (P11715 whole entry): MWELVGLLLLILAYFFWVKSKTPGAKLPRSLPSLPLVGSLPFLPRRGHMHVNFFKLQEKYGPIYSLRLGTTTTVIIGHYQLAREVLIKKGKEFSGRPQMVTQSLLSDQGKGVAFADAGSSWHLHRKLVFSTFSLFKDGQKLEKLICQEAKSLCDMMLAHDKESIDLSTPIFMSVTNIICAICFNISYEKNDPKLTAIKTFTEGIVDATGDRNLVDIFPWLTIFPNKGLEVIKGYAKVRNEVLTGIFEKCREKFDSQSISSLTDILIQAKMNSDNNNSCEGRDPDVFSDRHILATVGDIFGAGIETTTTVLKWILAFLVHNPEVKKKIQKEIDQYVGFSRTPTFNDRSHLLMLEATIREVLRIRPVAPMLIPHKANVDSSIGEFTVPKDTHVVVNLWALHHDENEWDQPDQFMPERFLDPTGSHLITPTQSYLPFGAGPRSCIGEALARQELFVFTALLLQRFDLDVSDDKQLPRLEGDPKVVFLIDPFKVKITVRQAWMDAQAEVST
Method in brief: (§1)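 Rat testicular microsomes incubated with progesterone substrate at 25 µM. Products were quantified by reverse-phase HPLC with UV detection. IC50 is the inhibitor concentration giving 50% inhibition, as the mean of at least two experiments, with deviations within 5%.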

[2] = target: T2, Steroid 17-alpha-hydroxylase/17,20 lyase (Homo sapiens, UniProt P05093); assay: Tested for inhibitory activity against Cytochrome P450 17 from human testicular microsomes
T2 sequence (P05093 whole entry): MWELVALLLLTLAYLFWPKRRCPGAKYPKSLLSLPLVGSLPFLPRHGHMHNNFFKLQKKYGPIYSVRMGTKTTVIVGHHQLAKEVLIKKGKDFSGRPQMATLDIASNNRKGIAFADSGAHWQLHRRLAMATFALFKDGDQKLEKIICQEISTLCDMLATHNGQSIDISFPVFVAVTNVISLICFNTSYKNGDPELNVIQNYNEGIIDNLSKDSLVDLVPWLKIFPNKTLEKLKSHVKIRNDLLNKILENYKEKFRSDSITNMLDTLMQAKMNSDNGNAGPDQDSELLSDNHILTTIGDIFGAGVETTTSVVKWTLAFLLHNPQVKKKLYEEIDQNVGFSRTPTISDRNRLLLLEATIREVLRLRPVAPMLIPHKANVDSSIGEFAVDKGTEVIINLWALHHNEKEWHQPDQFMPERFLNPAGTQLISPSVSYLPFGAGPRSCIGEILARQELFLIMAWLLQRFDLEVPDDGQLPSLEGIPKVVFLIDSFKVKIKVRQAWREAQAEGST

[3] = target: T3, 3-oxo-5-alpha-steroid 4-dehydrogenase 2 (Homo sapiens, UniProt P31213); assay: Inhibition of steroid 5-alpha-reductase type II isozyme
T3 sequence (P31213 whole entry): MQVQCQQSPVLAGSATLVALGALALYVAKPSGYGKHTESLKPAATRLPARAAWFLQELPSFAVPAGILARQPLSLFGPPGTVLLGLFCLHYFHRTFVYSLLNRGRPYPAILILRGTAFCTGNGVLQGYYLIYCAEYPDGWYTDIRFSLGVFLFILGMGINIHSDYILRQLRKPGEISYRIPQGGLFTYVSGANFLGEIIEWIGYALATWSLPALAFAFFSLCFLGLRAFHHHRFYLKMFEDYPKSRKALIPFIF
Method in brief: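 The enzyme source for the type II isozyme was prostate homogenate from patients with benign prostatic hyperplasia (BPH).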

[4] = target: T4, 3-oxo-5-alpha-steroid 4-dehydrogenase 1 (Homo sapiens, UniProt P18405); assay: Inhibition of steroid 5-alpha-reductase type I isozyme
T4 sequence (P18405 whole entry): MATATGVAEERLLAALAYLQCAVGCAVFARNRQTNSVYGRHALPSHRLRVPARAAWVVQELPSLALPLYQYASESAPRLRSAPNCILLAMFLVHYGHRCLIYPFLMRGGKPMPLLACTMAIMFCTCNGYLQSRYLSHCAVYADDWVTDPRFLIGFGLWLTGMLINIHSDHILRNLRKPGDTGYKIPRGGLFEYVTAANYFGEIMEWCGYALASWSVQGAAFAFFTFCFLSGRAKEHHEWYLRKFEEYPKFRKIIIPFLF
Method in brief: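 The enzyme source for the type I isozyme was the DU 145 cell line.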

[5] = target: T1, Steroid 17-alpha-hydroxylase/17,20 lyase; assay: Binding affinity for Cytochrome P450 17 from rat testicular microsomes
Method in brief: (§2)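 Ki was determined by the method of Lee and Wilson in the testicular microsome P450 17 assay. Inhibitor was used between its IC40 and IC70 values, with progesterone at 1.25–20 µM and 15 min incubation. All other parameters matched the regular assay. Kinetics were analysed by Lineweaver-Burk plot.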

[6] = target: T2, Steroid 17-alpha-hydroxylase/17,20 lyase; assay: Binding affinity for Cytochrome P450 17 from human testicular microsomes; method in brief: as §2
[7] = target: T1, Steroid 17-alpha-hydroxylase/17,20 lyase; assay: Inhibition of Cytochrome P450 17 from rat testicular microsomes; method in brief: as §1
[8] = target: T2, Steroid 17-alpha-hydroxylase/17,20 lyase; assay: Inhibition of cytochrome P450 17A1 from human testicular microsomes; n.i. means No inhibition
Method in brief: as §1, with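 “Human” for “Rat”, “The products, 16α- and 17α-hydroxyprogesterone,” for “Products”, “5%. "No inhibition" refers to 2.5 µM.” for “5%.”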

Rattus norvegicus = organism: Rattus norvegicus; assay: Percent reduction in plasma testosterone after 2 hr; type: functional
Method in brief: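 Adult male Sprague-Dawley rats, 7–8 per group, received a single intraperitoneal dose of 0.019 mmol/kg in olive oil/benzyl alcohol (95:5). Blood was taken by cardiac puncture under diethyl ether anesthesia at 2 h. Plasma testosterone was measured by RIA with [125I]testosterone, in ng/mL.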

[9] = target: T5, Cholesterol side-chain cleavage enzyme, mitochondrial (Bos taurus, UniProt P00189); assay: Inhibition of P450 scc
T5 sequence (P00189 whole entry): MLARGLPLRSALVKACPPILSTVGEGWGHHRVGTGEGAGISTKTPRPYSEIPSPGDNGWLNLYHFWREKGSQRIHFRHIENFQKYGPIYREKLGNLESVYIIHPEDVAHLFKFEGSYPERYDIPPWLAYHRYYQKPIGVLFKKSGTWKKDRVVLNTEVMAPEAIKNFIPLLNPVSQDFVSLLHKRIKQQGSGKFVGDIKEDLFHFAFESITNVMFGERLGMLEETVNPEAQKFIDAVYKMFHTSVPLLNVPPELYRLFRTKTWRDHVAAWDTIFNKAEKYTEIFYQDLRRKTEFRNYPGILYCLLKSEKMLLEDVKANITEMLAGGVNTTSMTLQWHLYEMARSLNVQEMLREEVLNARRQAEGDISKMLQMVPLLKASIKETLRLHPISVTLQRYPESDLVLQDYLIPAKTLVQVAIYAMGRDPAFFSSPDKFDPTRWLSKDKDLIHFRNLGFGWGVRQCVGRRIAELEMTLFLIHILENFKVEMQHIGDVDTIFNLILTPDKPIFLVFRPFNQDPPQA

Thromboxane-A synthase = target: T6, Thromboxane-A synthase (Homo sapiens, UniProt P24557); assay: Inhibition of thromboxane synthase P450 TXA2
T6 sequence (P24557 whole entry): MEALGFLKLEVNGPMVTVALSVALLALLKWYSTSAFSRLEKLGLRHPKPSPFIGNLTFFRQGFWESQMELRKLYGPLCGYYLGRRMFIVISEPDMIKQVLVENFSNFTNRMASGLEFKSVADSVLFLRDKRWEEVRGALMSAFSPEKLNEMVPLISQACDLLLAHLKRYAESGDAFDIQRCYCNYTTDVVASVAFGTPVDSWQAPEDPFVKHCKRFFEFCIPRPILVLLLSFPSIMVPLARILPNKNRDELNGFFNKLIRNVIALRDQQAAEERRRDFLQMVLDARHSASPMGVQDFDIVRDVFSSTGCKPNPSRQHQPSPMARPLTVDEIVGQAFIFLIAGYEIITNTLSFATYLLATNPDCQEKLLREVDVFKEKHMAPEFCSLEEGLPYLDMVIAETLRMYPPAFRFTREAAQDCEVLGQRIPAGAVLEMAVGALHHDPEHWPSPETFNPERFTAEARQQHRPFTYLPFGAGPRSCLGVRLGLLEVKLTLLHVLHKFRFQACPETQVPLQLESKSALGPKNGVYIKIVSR

Aromatase = target: T7, Aromatase (Homo sapiens, UniProt P11511); assay: Inhibition of Cytochrome P450 19A1
T7 sequence (P11511 whole entry): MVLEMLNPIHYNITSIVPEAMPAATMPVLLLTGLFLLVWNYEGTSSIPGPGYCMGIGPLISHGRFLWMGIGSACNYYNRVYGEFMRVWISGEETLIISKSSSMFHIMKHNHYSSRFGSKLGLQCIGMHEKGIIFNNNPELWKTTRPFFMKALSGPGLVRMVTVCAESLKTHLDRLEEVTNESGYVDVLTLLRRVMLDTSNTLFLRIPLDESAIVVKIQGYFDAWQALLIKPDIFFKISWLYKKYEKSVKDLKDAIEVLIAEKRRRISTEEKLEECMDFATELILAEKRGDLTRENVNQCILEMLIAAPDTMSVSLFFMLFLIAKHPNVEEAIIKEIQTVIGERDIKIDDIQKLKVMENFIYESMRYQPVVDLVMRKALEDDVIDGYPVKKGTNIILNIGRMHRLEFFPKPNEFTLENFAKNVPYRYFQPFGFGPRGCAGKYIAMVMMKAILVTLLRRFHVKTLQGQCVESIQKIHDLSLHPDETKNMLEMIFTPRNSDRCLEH

Structure (SMILES) | pIC50 [1] | pIC50 [2] | other results
CC1(C2CCC3C4CC=C5CC(O)CCC5(C)C4CCC32C)N=N1 (stereo not drawn) | < 3.90 | < 5.60 | 
CC12CCC(=O)CC1=CCC1C2CCC2(C)C(CC3CN3)CCC12 (stereo not drawn) | 5.88 | 5.74 | pIC50 [3]: 5.05; pIC50 [4]: 5.80
C[C@]12CC[C@H]3[C@@H](CC=C4CC(O)CC[C@@]43C)C1=CC[C@@H]2[C@@H]1CN1 (single isomer, unassigned) | 5.01 | 6.01 | 
C[C@]12CC[C@H]3[C@@H](CC=C4C[C@@H](O)CC[C@@]43C)C1=CC[C@@H]2[C@H]1CN1 | 6.37 | 6.54 | pKi [5]: 8.15; pKi [6]: 8.52
C[C@]12CC[C@H]3[C@@H](CC=C4C[C@@H](O)CC[C@@]43C)[C@@H]1CC[C@@H]2[C@H]1CO1 | 4.15 | 5.90 | 
CC12CCC(O)CC1=CCC1C2CCC2(C)C(c3c[nH]cn3)=CCC12 (stereo not drawn) |  |  | pIC50 [7]: 7.40
CC12CCC(O)CC1=CCC1C2CCC2(C)C(C3CCN3)CCC12 (stereo not drawn) |  |  | pIC50 [7]: < 3.90; IC50 [8]: Not Active
CC12CCC(O)CC1=CCC1C2CCC2(C)C(CC3CN3)CCC12 (stereo not drawn) | 6.28 | 6.40 | Reduction (Rattus norvegicus): 84%; pKi [5]: 8.05; pIC50 [9]: 6.00; pKi [6]: 8.22; pIC50 (Thromboxane-A synthase): 4.46; pIC50 (Aromatase): 5.15
C[C@]12CC[C@H]3[C@@H](CC=C4CC(O)CC[C@@]43C)[C@@H]1CC[C@@H]2C1CS1 (stereo partly drawn) | < 5.60 |  | 
C[C@]12CC[C@H]3C(CC=C4CC(=O)CC[C@@]43C)[C@@H]1CC[C@@H]2[C@@H]1CN1 (single isomer, unassigned) | 1.47 | < 5.60 | 
